The text below walks through data of ChEMBL document CHEMBL2380298, “Synthesis and antimicrobial activity of novel amphiphilic aromatic amino alcohols” (2013).

Molecules are shown by their SMILES. Some results are limits rather than exact numbers.

Format in all cases: functional
The subject of assay [1] is Nakaseomyces glabratus. In words: Antimicrobial activity against Candida glabrata ATCC 18804 by broth dilution method.
Assay [2] deals with Staphylococcus aureus. In words: Antimicrobial activity against Staphylococcus aureus ATCC 29213 by broth dilution method. Particulars: for MIC: Staphylococcus aureus, ATCC 29213.
Assay [3] has as its system Candida parapsilosis. In words: Antimicrobial activity against Candida parapsilosis ATCC 90030 by broth dilution method. Particulars: Lodderomyces parapsilosis.
For assay [4], the system named is Pseudomonas aeruginosa. The assay can be described thus: Antimicrobial activity against Pseudomonas aeruginosa ATCC 27853 by broth dilution method.
Assay [5] deals with Staphylococcus epidermidis. In words: Antimicrobial activity against Staphylococcus epidermidis ATCC 12228 by broth dilution method. Particulars: for MIC: Staphylococcus epidermidis, ATCC 12228.
For assay [6], the system named is Escherichia coli. In words: Antimicrobial activity against Escherichia coli ATCC 11229 by broth dilution method. Particulars: for MIC: Escherichia coli, ATCC 11229.
In assay [7] the test system is Candida tropicalis. The assay can be described thus: Antimicrobial activity against Candida tropicalis ATCC 750 by broth dilution method.
Assay [8] has as its system Staphylococcus aureus. The assay can be described thus: Bactericidal activity against methicillin-resistant Staphylococcus aureus clinical isolate 257 after 24 hrs. Particulars: isolate 257, 24 h. In short, it runs like this: (§1)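 Bactericidal concentration: 0.1 ml from wells at the MIC dilution and the dilutions on either side was streaked onto tryptic soy agar and incubated 24 h. It was taken as the lowest drug concentration giving no growth (100% killing).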

Assay [9] deals with Staphylococcus aureus. In words: Antimicrobial activity against methicillin-resistant Staphylococcus aureus clinical isolate 227 by broth dilution method.
For assay [10], the system named is Staphylococcus aureus. In words: Bactericidal activity against methicillin-resistant Staphylococcus aureus clinical isolate 238 after 24 hrs. Particulars: isolate 238, 24 h. In short, it runs like this:
as §1

Assay [11] deals with Staphylococcus aureus. The assay can be described thus: Bactericidal activity against methicillin-resistant Staphylococcus aureus clinical isolate 260 after 24 hrs. The note with it: isolate 260, 24 h. The procedure, abridged: as §1
Assay [12] concerns Escherichia coli. In words: Bactericidal activity against Escherichia coli ATCC 11229 after 24 hrs. The note with it: ATCC 11229, 24 h. The procedure, abridged:
(§2)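 MBC: after MIC determination, 0.1 ml from the MIC well and from two dilutions either side streaked on tryptic soy agar, incubated 24 h; MBC taken as lowest concentration giving no growth (100% kill).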

For assay [13], the system named is Staphylococcus aureus. In words: Bactericidal activity against Staphylococcus aureus ATCC 29213 after 24 hrs. Particulars: ATCC 29213, 24 h. The procedure, abridged: as §1
Assay [14] has as its system Staphylococcus aureus. In words: Antimicrobial activity against methicillin-resistant Staphylococcus aureus clinical isolate 231 by broth dilution method.
In assay [15] the test system is Staphylococcus aureus. In words: Bactericidal activity against methicillin-resistant Staphylococcus aureus clinical isolate 232 after 24 hrs. Particulars: isolate 232, 24 h. The procedure, abridged:
as §1

The subject of assay [16] is Staphylococcus epidermidis. In words: Bactericidal activity against Staphylococcus epidermidis ATCC 12228 after 24 hrs. The note with it: ATCC 12228, 24 h. The procedure, abridged:
as §2

For assay [17], the system named is Staphylococcus aureus. The assay can be described thus: Antimicrobial activity against methicillin-resistant Staphylococcus aureus clinical isolate 195 by broth dilution method.
Assay [18] relates to Staphylococcus aureus. In words: Bactericidal activity against methicillin-resistant Staphylococcus aureus clinical isolate 255 after 24 hrs. The note with it: isolate 255, 24 h. In short, it runs like this:
as §1

In assay [19] the test system is Staphylococcus aureus. The assay can be described thus: Bactericidal activity against methicillin-resistant Staphylococcus aureus clinical isolate 231 after 24 hrs. The note with it: isolate 231, 24 h. In short, it runs like this:
as §1

Assay [20] concerns Staphylococcus aureus. The assay can be described thus: Antimicrobial activity against methicillin-resistant Staphylococcus aureus clinical isolate 255 by broth dilution method.
For assay [21], the system named is Staphylococcus aureus. The assay can be described thus: Bactericidal activity against methicillin-resistant Staphylococcus aureus clinical isolate 225 after 24 hrs. Particulars: isolate 225, 24 h. In short, it runs like this:
as §1

For assay [22], the system named is Staphylococcus aureus. The assay can be described thus: Antimicrobial activity against methicillin-resistant Staphylococcus aureus clinical isolate 235 by broth dilution method.
Assay [23] concerns Staphylococcus aureus. The assay can be described thus: Bactericidal activity against methicillin-resistant Staphylococcus aureus clinical isolate 218 after 24 hrs. Particulars: isolate 218, 24 h. The procedure, abridged: as §1
The test system of assay [24] is Staphylococcus aureus. The assay can be described thus: Antimicrobial activity against methicillin-resistant Staphylococcus aureus clinical isolate 238 by broth dilution method.
Assay [25] deals with Staphylococcus aureus. The assay can be described thus: Antimicrobial activity against methicillin-resistant Staphylococcus aureus clinical isolate 207 by broth dilution method.
Assay [26] deals with Staphylococcus aureus. The assay can be described thus: Antimicrobial activity against methicillin-resistant Staphylococcus aureus clinical isolate 225 by broth dilution method.
Assay [27] concerns Staphylococcus aureus. In words: Antimicrobial activity against methicillin-resistant Staphylococcus aureus clinical isolate 176 by broth dilution method.
Assay [28] relates to Staphylococcus aureus. In words: Antimicrobial activity against methicillin-resistant Staphylococcus aureus clinical isolate 205 by broth dilution method.
Assay [29] concerns Staphylococcus aureus. In words: Bactericidal activity against methicillin-resistant Staphylococcus aureus clinical isolate 259 after 24 hrs. The note with it: isolate 259, 24 h. In short, it runs like this: as §1
The test system of assay [30] is Staphylococcus aureus. In words: Antimicrobial activity against methicillin-resistant Staphylococcus aureus clinical isolate 264 by broth dilution method.
Assay [31] deals with Staphylococcus aureus. The assay can be described thus: Antimicrobial activity against methicillin-resistant Staphylococcus aureus clinical isolate 260 by broth dilution method.
For assay [32], the system named is Staphylococcus aureus. The assay can be described thus: Bactericidal activity against methicillin-resistant Staphylococcus aureus clinical isolate 237 after 24 hrs. Particulars: isolate 237, 24 h. The procedure, abridged:
as §1

The test system of assay [33] is Staphylococcus aureus. The assay can be described thus: Antimicrobial activity against methicillin-resistant Staphylococcus aureus clinical isolate 215 by broth dilution method.
For assay [34], the system named is Staphylococcus aureus. The assay can be described thus: Antimicrobial activity against methicillin-resistant Staphylococcus aureus clinical isolate 236 by broth dilution method.
In assay [35] the test system is Staphylococcus aureus. In words: Antimicrobial activity against methicillin-resistant Staphylococcus aureus clinical isolate 218 by broth dilution method.
For assay [36], the system named is Staphylococcus aureus. In words: Bactericidal activity against methicillin-resistant Staphylococcus aureus clinical isolate 235 after 24 hrs. Particulars: isolate 235, 24 h. The procedure, abridged:
as §1

Assay [37] deals with Staphylococcus aureus. In words: Bactericidal activity against methicillin-resistant Staphylococcus aureus clinical isolate 264 after 24 hrs. The note with it: isolate 264, 24 h. The procedure, abridged: as §1
The test system of assay [38] is Staphylococcus aureus. The assay can be described thus: Bactericidal activity against methicillin-resistant Staphylococcus aureus clinical isolate 236 after 24 hrs. The note with it: isolate 236, 24 h. The procedure, abridged:
as §1

For assay [39], the system named is Staphylococcus aureus. In words: Antimicrobial activity against methicillin-resistant Staphylococcus aureus clinical isolate 212 by broth dilution method.
The test system of assay [40] is Staphylococcus aureus. The assay can be described thus: Antimicrobial activity against methicillin-resistant Staphylococcus aureus clinical isolate 237 by broth dilution method.
Assay [41] concerns Staphylococcus aureus. The assay can be described thus: Antimicrobial activity against methicillin-resistant Staphylococcus aureus clinical isolate 232 by broth dilution method.
Assay [42] relates to Staphylococcus aureus. In words: Bactericidal activity against methicillin-resistant Staphylococcus aureus clinical isolate 212 after 24 hrs. Particulars: isolate 212, 24 h. The procedure, abridged: as §1
Assay [43] has as its system Staphylococcus aureus. In words: Antimicrobial activity against methicillin-resistant Staphylococcus aureus clinical isolate 259 by broth dilution method.
For assay [44], the system named is Staphylococcus aureus. In words: Antimicrobial activity against methicillin-resistant Staphylococcus aureus clinical isolate 257 by broth dilution method.
The test system of assay [45] is Staphylococcus aureus. In words: Antimicrobial activity against methicillin-resistant Staphylococcus aureus clinical isolate 178 by broth dilution method.
Assay [46] relates to Candida albicans. In words: Antimicrobial activity against Candida albicans ATCC 22019 by broth dilution method.
Assay [47] deals with Staphylococcus aureus. In words: Antimicrobial activity against methicillin-resistant Staphylococcus aureus clinical isolate by broth dilution method.

For the molecule `CCCCOc1ccc(CNC(CO)(CO)CO)cc1.Cl`, the minimum inhibitory concentration (MIC) in assay [1] was 512 µg/mL; in [2], 1020 µg/mL; in assay [3] it was over 512 µg/mL; in assay [4], 512 µg/mL; in assay [5], 512 µg/mL; in [6] it was 1020 µg/mL. The molecule further had an MIC in assay [7] of over 512 µg/mL. Besides, the “-logMIC” value in [2] was found to be 2.49; in assay [5] it was 2.79; in assay [6], 2.49.
In the case of `CCCCCCOc1ccc(CNC(CO)(CO)CO)cc1.Cl`, the minimum inhibitory concentration (MIC) is 256 µg/mL in assay [1]; 128 µg/mL in assay [2]; over 512 µg/mL in assay [3]; 512 µg/mL in assay [4]; 128 µg/mL in assay [5]; 256 µg/mL in assay [6]. This molecule also showed an MIC in assay [7] of over 512 µg/mL. In addition, the “-logMIC” value worked out at 3.45 in assay [2], 3.43 in assay [5] and 3.13 in assay [6].
As to `CCCCCCCCOc1ccc(CNC(CO)(CO)CO)cc1.Cl`, the MBC was determined as 8 µg/mL in [8]; 16 µg/mL in assay [10]; 32 µg/mL in assay [11]; 32 µg/mL in assay [12]; 32 µg/mL in assay [13]; 16 µg/mL in [15]. The MBC in assay [16] was 128 µg/mL; in assay [18], 8 µg/mL; in assay [19], 16 µg/mL; in [21], 512 µg/mL; in assay [23] it was 128 µg/mL; in assay [29], 8 µg/mL. Besides, the MBC worked out at 16 µg/mL in assay [32]; 32 µg/mL in assay [36]; 64 µg/mL in assay [37]; 32 µg/mL in assay [38]; 128 µg/mL in assay [42]. The MIC in [1] was found to be 8 µg/mL; in [9], 32 µg/mL; in assay [14], 16 µg/mL; in assay [17], 32 µg/mL; in assay [20], 8 µg/mL; in assay [2], 8 µg/mL. Also, the MIC is 16 µg/mL in assay [22]; 16 µg/mL in [24]; 64 µg/mL in [25]; 128 µg/mL in assay [26]; 32 µg/mL in assay [3]; 32 µg/mL in assay [27]. Further, the MIC in assay [28] is 16 µg/mL; in assay [4], over 256 µg/mL; in assay [30] it was 8 µg/mL; in assay [31], 16 µg/mL; in assay [5] it was 16 µg/mL; in assay [33] it was 16 µg/mL. The MIC in [34] turned out to be 16 µg/mL; in [35], 16 µg/mL; in assay [39], 32 µg/mL; in [40] it was 16 µg/mL; in assay [41], 16 µg/mL; in assay [6], 32 µg/mL. Besides, the minimal inhibitory concentration (MIC) in [43] stood at 8 µg/mL; in assay [44], 8 µg/mL; in assay [7], 32 µg/mL; in assay [45] it was 128 µg/mL; in [46], 4 µg/mL. Also, the “-logMIC” value was 3.67 in assay [2], 4.37 in [5], 4.06 in assay [6] and 4.287 in assay [47]. The MIC50 in assay [47] (Staphylococcus aureus) came out at 16 µg/mL. Moreover, in assay [47] (Staphylococcus aureus), the MIC90 is 64 µg/mL.
